Experimental data: ChEMBL document CHEMBL3526139, “Clinical pharmacokinetics, metabolism, and drug-drug interaction of carfilzomib” (Drug Metab Dispos, 2013)

How the values were obtained:
[1] = molecular target: T1, Cytochrome P450 2C8 (Homo sapiens, UniProt P10632); test: Drug metabolism in pooled human hepatocytes assessed as disapperance rate at 1 uM by LC-MS/MS analysis in presence of 30 uM CYP2C8 inhibitor montelukast; type: ADME, cell-based, Hepatocyte
T1 sequence (P10632 whole entry): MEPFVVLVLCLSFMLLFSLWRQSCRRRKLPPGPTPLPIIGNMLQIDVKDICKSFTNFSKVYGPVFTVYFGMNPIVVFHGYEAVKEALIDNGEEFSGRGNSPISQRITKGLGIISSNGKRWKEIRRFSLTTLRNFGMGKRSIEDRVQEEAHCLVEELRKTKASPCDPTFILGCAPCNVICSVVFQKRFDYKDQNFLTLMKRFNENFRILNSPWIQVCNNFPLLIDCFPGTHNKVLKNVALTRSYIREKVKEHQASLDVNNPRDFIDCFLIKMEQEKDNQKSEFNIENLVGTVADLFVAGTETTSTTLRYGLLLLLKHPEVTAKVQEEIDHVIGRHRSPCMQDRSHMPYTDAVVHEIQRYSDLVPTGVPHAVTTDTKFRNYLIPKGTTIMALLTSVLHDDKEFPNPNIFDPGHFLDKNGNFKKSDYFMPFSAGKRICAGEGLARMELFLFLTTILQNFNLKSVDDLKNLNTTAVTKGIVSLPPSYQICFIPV
How it was run: (§1)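 Pooled human hepatocytes in suspension (~0.5 x 10^6 viable cells/mL) were incubated with 1 µM carfilzomib at 37°C under 5% CO2, with or without isoform-selective CYP chemical inhibitors. Reactions were quenched with acetonitrile at 0, 15, 30, 60 and 120 min. Carfilzomib was quantified by non-validated LC-MS/MS after protein precipitation.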

[2] = molecular target: T1, Cytochrome P450 2C8; test: Inhibition of CYP2C8 in human liver microsomes using amodiaquine as substrate after 5 mins by LC-MS/MS analysis; type: ADME
How it was run: (§2)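 Pooled HLM from 16 donors were incubated at 37°C in duplicate with carfilzomib 0.01–10 µM and probe substrate at about its Km. Substrates were phenacetin, amodiaquine, diclofenac, S-mephenytoin, dextromethorphan, testosterone and midazolam. Protein was 0.1 mg/mL, or 0.05 mg/mL with midazolam. Reactions ran 5 min without preincubation, then were quenched with acetonitrile. Metabolites were measured by LC-MS/MS relative to 0.5% acetonitrile controls.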

[3] = molecular target: T2, CYP3A (Homo sapiens, UniProt P08684+P20815+P24462+Q9HB55); test: Inhibition of CYP3A in human liver microsomes assessed as substrate metabolite formation using testosterone as substrate measured after 5 mins by LC-MS/MS analysis; type: ADME; conditions: probe testosterone; how it was run: as §2
[4] = AUC infinity in human patient with relapsed solid tumor at 20 mg/m'2, iv administered over 2 to 10 mins on days 1, 2, 8, 9, 15 and 16 of 28-day cycle measured on day 1 of cycle 1 by LC-MS/MS analysis; type: ADME, organism-based; design: route intravenous, time infinity; conditions: plasma
How it was run: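 Patients with relapsed solid tumors (n=3) received carfilzomib IV at 20 mg/m2. Plasma was sampled on Days 1 and 16 of Cycle 1 before dosing, at end of administration, and at 5, 15, 30 min and 1, 2, 4 h after. Samples underwent solid phase extraction and LC-MS/MS with d10-carfilzomib internal standard over 0.100–200 ng/mL. Parameters were derived noncompartmentally (constant IV infusion model) from actual elapsed time from infusion start.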

[5] = Drug excretion in urine of iv dosed human patient with relapsed and refractory hematological malignancies assessed as morpholino-hPhe metabolite formation administered on days 1, 2, 8, 9, 15 and 16 of 28-day cycle over 2 to 10 mins by LC-MS/MS analysis; type: ADME, organism-based; conditions: in vivo
[6] = molecular target: T2, CYP3A; test: Time-dependent inhibition of CYP3A in human liver microsomes assessed as midazolam 1'-hydroxylation using midazolam as substrate by LC-MS/MS analysis; type: ADME; conditions: probe midazolam (1'-hydroxylation)
How it was run: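 Pooled HLM (16 donors, mixed sex), 37°C, duplicate. IC50: carfilzomib 0.01–10 µM preincubated 30 min, then midazolam near Km (3.8 µM) at 0.05 mg/mL protein, 5 min, LC-MS/MS, relative to 0.5% acetonitrile control. KI/kinact: 0–8 µM preincubated 0–30 min with 1.25 mg/mL HLM plus NADPH-generating system, diluted 25-fold, midazolam 40 µM for 5 min.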

[7] = tested on: Plasma; test: Drug metabolism in plasma of human multiple myeloma patient assessed as morpholino-hPhe-Leu-Phe-Leu-diol metabolite formation at 15 mg/m'2, iv administered as single dose measured within first 30 mins after end of drug infusion by LC-MS/MS analysis; type: ADME, organism-based; conditions: in vivo, 0.5 h
How it was run: (§3)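 Patients with multiple myeloma received a single 15 mg/m2 carfilzomib dose. Plasma was sampled pre-dose, at end of infusion, at 5, 15, 30 min and at 1, 1.5, 2, 4, 6, 24 h. Samples were protein-precipitated and analyzed by LC-MS/MS (metabolites 0.500–500 ng/mL) with deuterated internal standards.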

[8] = molecular target: Cytochrome P450 2D6 (Homo sapiens, UniProt P10635); test: Drug metabolism in pooled human hepatocytes assessed as disapperance rate at 1 uM by LC-MS/MS analysis in presence of 10 uM CYP2D6 inhibitor quinidine; type: ADME, cell-based, Hepatocyte; how it was run: as §1
Sequence of Cytochrome P450 2D6 (P10635 whole entry): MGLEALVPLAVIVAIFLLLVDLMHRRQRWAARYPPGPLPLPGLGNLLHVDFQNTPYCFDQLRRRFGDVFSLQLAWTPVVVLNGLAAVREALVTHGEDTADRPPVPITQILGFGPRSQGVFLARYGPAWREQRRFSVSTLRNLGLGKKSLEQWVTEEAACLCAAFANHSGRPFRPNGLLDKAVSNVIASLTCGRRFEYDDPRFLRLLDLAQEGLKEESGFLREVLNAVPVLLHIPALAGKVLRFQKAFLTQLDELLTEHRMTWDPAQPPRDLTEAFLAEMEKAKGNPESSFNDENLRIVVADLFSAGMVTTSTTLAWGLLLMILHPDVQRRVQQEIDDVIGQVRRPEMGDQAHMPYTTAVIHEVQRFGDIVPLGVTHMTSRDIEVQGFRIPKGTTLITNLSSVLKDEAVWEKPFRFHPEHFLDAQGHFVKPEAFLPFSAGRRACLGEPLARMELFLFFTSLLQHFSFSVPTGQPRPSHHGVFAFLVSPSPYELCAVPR

[9] = Drug excretion in urine of human multiple myeloma patient with normal renal function at 15 mg/m'2, iv on days 1, 2, 8, 9, 15 and 16 of 28-day cycle over 2 to 10 mins by LC-MS/MS analysis relative to total drug dose; type: ADME, organism-based; conditions: read-out: Drug excretion
How it was run: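 Urine was collected 0–5 h and 5–24 h after dosing on Cycle 1 Day 1, with acetonitrile added at 25% of sample volume. Carfilzomib and metabolites were quantified by LC-MS/MS (carfilzomib and M15 4.00–2000 ng/mL, M14 10.0–5000 ng/mL) and expressed as percent of dose.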

[10] = tested on: Plasma; test: Drug metabolism in plasma of human multiple myeloma patient assessed as morpholino-hPhe-Leu metabolite formation at 15 mg/m'2, iv administered as single dose measured within first 30 mins after end of drug infusion by LC-MS/MS analysis; type: ADME, organism-based; conditions: in vivo, 0.5 h; how it was run: as §3
[11] = molecular target: T2, CYP3A; test: Inhibition of CYP3A in human liver microsomes assessed as substrate metabolite formation using testosterone as substrate preincubated with microsomes for 30 mins prior to substrate addition measured after 5 mins by LC-MS/MS analysis; type: ADME; conditions: probe testosterone
How it was run: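 HLM (16-donor pool) were preincubated 30 min with carfilzomib 0.01–10 µM before addition of midazolam or testosterone at about Km. Metabolite formation was measured by LC-MS/MS after 5 min, in duplicate, relative to 0.5% acetonitrile controls.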

## CC(C)C[C@H](NC(=O)[C@H](CCc1ccccc1)NC(=O)CN1CCOCC1)C(=O)N[C@@H](Cc1ccccc1)C(=O)N[C@@H](CC(C)C)C(=O)[C@@]1(C)CO1 [CARFILZOMIB]
[1]
  Drug metabolism: 0.014 min⁻¹
[2]
  IC50: > 10 µM
[3]
  IC50 at 5 min: > 10 µM
[4]
  AUC(0-inf): 238 ng·h/mL
[5]
  Drug excretion: metabolite_detected
[6]
  Ki: 11 µM
  kinact: 0.00167 s⁻¹
[7]
  Drug metabolism: metabolite_detected
[8]
  Drug metabolism: 0.013 min⁻¹
[9]
  dose excreted: < 1%
[10]
  Drug metabolism: metabolite_detected
[11]
  IC50 at 5 min: > 970 nM
